Where only a bound is given, the exact number is not on record here.

The species entered for assay [1] is Cavia porcellus. Briefly: Inhibition of CCK-8-stimulated amylase release. The format is functional.
Assay [2] deals with T1, Cholecystokinin receptor type A (Cavia porcellus, UniProt Q63931).
T1 sequence (Q63931 whole entry): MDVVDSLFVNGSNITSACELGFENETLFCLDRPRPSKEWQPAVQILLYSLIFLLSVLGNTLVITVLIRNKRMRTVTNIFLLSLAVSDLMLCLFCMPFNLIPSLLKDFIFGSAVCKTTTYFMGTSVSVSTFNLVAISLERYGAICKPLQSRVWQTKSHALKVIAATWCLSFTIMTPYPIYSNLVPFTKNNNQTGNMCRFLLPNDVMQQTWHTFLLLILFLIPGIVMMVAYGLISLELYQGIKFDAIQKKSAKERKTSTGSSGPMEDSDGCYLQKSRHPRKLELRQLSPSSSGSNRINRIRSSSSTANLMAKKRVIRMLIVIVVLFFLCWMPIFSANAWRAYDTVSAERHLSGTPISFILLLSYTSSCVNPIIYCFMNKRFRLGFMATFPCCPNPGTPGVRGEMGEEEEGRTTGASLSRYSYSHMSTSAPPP
Briefly: Inhibition of [125I]Bolton-Hunter CCK-8 binding to cholecystokinin type A receptor in guinea pig pancreatic membranes. The format is cell membranes.

The species entered for assay [3] is Cavia porcellus. Briefly: The compound was tested for the inhibition of CCK-8-stimulated amylase release. Type of assay: functional. The gist of the method:
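Amylase release was stimulated with CCK-8 at 3 × 10⁻¹⁰ M as the reference concentration, following a published procedure. Inhibition by test compounds gave IC50 values.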

Regarding `CCCCCN(CCCCC)C(=O)[C@H](Cc1c[nH]c2ccccc12)NC(=O)c1ccc(Cl)cc1`, the IC50 (as a rule, the concentration needed to halve the response being measured) in the assay filed under Cavia porcellus [1] was below 30000 nM; in assay [2] it was 475 nM.
As for `CCCCCN(CCCCC)C(=O)[C@H](Cc1c[nH]c2ccc(F)cc12)NC(=O)c1cnc2ccccc2c1`, the IC50 is above 100000 nM in the assay filed under Cavia porcellus [1] and 48 nM in assay [2].
For `CCCCCN(CCCCC)C(=O)[C@@H](Cc1c[nH]c2ccccc12)NC(=O)c1cc2cc(F)ccc2[nH]1`, in that order: below 100000 nM and 155 nM.
For `CCCCCN(CCCCC)C(=O)[C@@H](Cc1c[nH]c2ccccc12)NC(=O)c1ccc(Cl)c(Cl)c1`, in that order: 2500 nM and 190 nM.
On to `CCCCCN(CCCCC)C(=O)[C@H](Cc1c[nH]c2ccccc12)NC(=O)Nc1cccc(C)c1`, for which the IC50 in the assay listed under Cavia porcellus [1] is below 100000 nM; in assay [2], 1500 nM.
Regarding `CCCCCN(CCCCC)C(=O)[C@H](Cc1c[nH]c2ccccc12)NC(=O)c1ccc(Cl)c(Cl)c1`, the IC50 in the assay filed under Cavia porcellus [1] was above 30000 nM; in assay [2] it was 670 nM.
`CCCCCN(CCCCC)C(=O)C(Cc1c[nH]c2ccc(OCc3ccccc3)cc12)NC(=O)c1cnc2ccccc2c1` (configuration not stated) had an IC50 in the assay listed under Cavia porcellus [1] below 100000 nM.
Compound `CCCCCN(CCCCC)C(=O)[C@H](Cc1c[nH]c2ccccc12)NC(=O)Nc1ccc(C)cc1` yielded a concentration for half-maximal inhibition (IC50) in assay [2] above 10000 nM.
On to `C[C@H](NC(=O)[C@@H](Cc1c[nH]c2ccccc12)NC(=O)c1cnc2ccccc2c1)c1ccccc1`, for which the IC50 in assay [2] turned out to be 180 nM.
As to `CCCCCN(CCCCC)C(=O)[C@@H](Cc1c[nH]c2ccccc12)NC(=O)c1cc2ccccc2[nH]1`, the IC50 in the assay listed under Cavia porcellus [1] amounted to 670 nM.
For the compound `CCCCCN(CCCCC)C(=O)[C@@H](Cc1c[nH]c2ccccc12)NC(=O)c1nccc2ccccc12`, the IC50 in the assay listed under Cavia porcellus [1] was above 100000 nM.
Turning to `CCCCCN(CCCCC)C(=O)[C@H](Cc1c[nH]c2ccccc12)NC(=O)c1cc2ccccc2[nH]1`, the IC50 is below 30000 nM in the assay listed under Cavia porcellus [1] and 520 nM in assay [2].
For `CCCCCN(CCCCC)C(=O)[C@@H](Cc1c[nH]c2ccccc12)NC(=O)c1cc(O)c2ccccc2n1`, in that order: 110 nM and 51 nM.
For the compound `CCCCCN(CCCCC)C(=O)[C@@H](Cc1c[nH]c2ccccc12)NC(=O)c1ccc2cc(O)ccc2c1`, in the assay filed under Cavia porcellus [1], the IC50 came to 100000 nM.
With `CCCCCN(CCCCC)C(=O)[C@@H](Cc1c[nH]c2ccccc12)NC(=O)c1cccc2ccccc12`, the IC50 was below 30000 nM in the assay listed under Cavia porcellus [1] and 500 nM in assay [2].
For `CCCCCN(CCCCC)C(=O)[C@@H](Cc1c[nH]c2ccccc12)NC(=O)c1cc2ccccc2cn1`, in that order: below 100000 nM and 880 nM.
For `CCCCCN(CCCCC)C(=O)[C@@H](Cc1c[nH]c2ccccc12)NC(=O)c1c[nH]c2ccccc12`, in that order: below 10000 nM and 430 nM.
Turning to `CCCCCN(CCCCC)C(=O)[C@@H](Cc1c[nH]c2ccccc12)NC(=O)c1ccc(Cl)cc1`, the IC50 in the assay filed under Cavia porcellus [1] is below 10000 nM; in assay [2], 370 nM.
For the compound `CCCCCN(CCCCC)C(=O)[C@@H](Cc1c(Sc2ccccc2[N+](=O)[O-])[nH]c2ccccc12)NC(=O)c1cnc2ccccc2c1`, in the assay filed under Cavia porcellus [1], the half-inhibitory concentration (IC50) was below 100000 nM.
On to `CCCCCN(CCCCC)C(=O)[C@@H](Cc1c[nH]c2ccc(O)cc12)NC(=O)c1cnc2ccccc2c1`, for which the figures for the IC50 (in the assay filed under Cavia porcellus [1]; in assay [2]) were 27 nM and 11 nM, respectively.
In the case of `CCCCCN(CCCCC)C(=O)[C@@H](Cc1c[nH]c2ccccc12)NC(=O)c1ccc[nH]1`, the IC50 in the assay filed under Cavia porcellus [1] is above 100000 nM.
Same read-out and setting: next, `CCCCCN(CCCCC)C(=O)[C@H](Cc1c[nH]c2ccccc12)NC(=O)c1cnc2ccccc2c1`: below 100000 nM.
The compound `CN(Cc1ccccc1)C(=O)[C@@H](Cc1c[nH]c2ccccc12)NC(=O)c1cnc2ccccc2c1` yielded an IC50 in assay [2] of 600 nM.
Turning to `O=C(N[C@@H](Cc1c[nH]c2ccccc12)C(=O)O)c1ccc(Cl)cc1` [BENZOTRIPT], the IC50 in assay [2] was above 100000 nM.
In the case of `CCCCCN(CCCCC)C(=O)[C@@H](Cc1c[nH]c2ccccc12)NC(=O)Nc1cccc(C)c1`, the 50% inhibitory concentration (IC50) was above 30000 nM in the assay listed under Cavia porcellus [1] and 1100 nM in assay [2].
As to `CCCCCN(CCCCC)C(=O)[C@@H](CCC(=O)O)NC(=O)c1cc(O)c2cccc(O)c2n1`, the IC50 in the assay filed under Cavia porcellus [1] is 106 nM; in assay [2], 7 nM.
For `CCCCCN(CCCCC)C(=O)[C@@H](Cc1c[nH]c2ccccc12)NC(=O)/C=C/c1cccnc1`, in that order: below 100000 nM and above 1000 nM.
`CCCCCN(CCCCC)C(=O)[C@@H](Cc1c[nH]c2ccccc12)NC(=O)c1cc(O)c2cccc(O)c2n1` had an IC50 in the assay listed under Cavia porcellus [1] of 46 nM.
In the case of `CCCCCN(CCCCC)C(=O)[C@@H](Cc1c[nH]c2ccccc12)NC(=O)c1cnc2ccccc2c1`, the IC50 in the assay listed under Cavia porcellus [1] was 43 nM.
`CCOC(=O)CN(Cc1ccccc1)C(=O)[C@@H](Cc1c[nH]c2ccccc12)NC(=O)c1cnc2ccccc2c1` yielded an IC50 in assay [2] of 400 nM.
For `CCCCCN(CCCCC)C(=O)[C@@H](CC1C(=O)Nc2ccccc21)NC(=O)c1cnc2ccccc2c1` (some centres not stated), the IC50 in the assay listed under Cavia porcellus [1] was 62 nM; in assay [2], 46 nM.
`CCCCCN(CCCCC)C(=O)[C@H](Cc1c[nH]c2ccccc12)NC(=O)Nc1ccc(Cl)cc1` gave an IC50 in assay [2] above 10000 nM.
As to `CCCCCN(CCCCC)C(=O)[C@@H](Cc1c[nH]c2ccccc12)NC(=O)c1ccc2ncccc2c1`, the half-maximal inhibitory concentration (IC50) in the assay filed under Cavia porcellus [1] was below 10000 nM; in assay [2], 239 nM.
For `C[C@@H](NC(=O)[C@@H](Cc1c[nH]c2ccccc12)NC(=O)c1cnc2ccccc2c1)c1ccccc1`, the IC50 in the assay filed under Cavia porcellus [3] was above 10000 nM; in assay [2] it was 810 nM.
Regarding `CCCCCN(CCCCC)C(=O)[C@@H](Cc1c[nH]c2ccccc12)NC(=O)c1ccc2ccccc2n1`, the IC50 in the assay listed under Cavia porcellus [1] is 1300 nM; in assay [2], 120 nM.
Take `CCCCCN(CCCCC)C(=O)[C@@H](Cc1c[nH]c2ccccc12)NC(=O)c1ccc2cccc(O)c2n1`: the IC50 in the assay listed under Cavia porcellus [1] is below 100000 nM; in assay [2], 390 nM.
For the compound `CCCCCN(CCCCC)C(=O)[C@@H](Cc1c[nH]c2ccccc12)NC(=O)c1ccc2ccccc2c1`, the IC50 in the assay listed under Cavia porcellus [1] stood at 360 nM; in assay [2], 29 nM.
For `CCCCCN(CCCCC)C(=O)[C@@H](Cc1c[nH]c2ccccc12)NC(=O)c1cccnc1`, in that order: above 100000 nM and 14600 nM.
For the compound `CCCCCN(CCCCC)C(=O)[C@@H](Cc1c[nH]c2ccccc12)NC(=O)Nc1ccc(Cl)cc1`, in assay [2], the IC50 amounted to 4200 nM.

(Values after ChEMBL document CHEMBL1125805, “Cholecystokinin antagonists: (R)-tryptophan-based hybrid antagonists of high affinity and selectivity for CCK-A receptors” (J Med Chem, 1991).)
